Measured values reported in publication PMC3124385 (Clinical pharmacology and therapeutics, 2011).
Where two headings read alike, the source gives them in different places. Starred links: 1 amine or outer side, 2 acyl side, 3 side chain; linkers in the order of their positions; H or OH if unused. Positions of bridges follow the written chain, without caps; N, C: chain ends. Non-standard residues stand in square brackets, D forms with d. Residues, ends and D or L forms follow the SMILES beside them. *: point of attachment. pTerphenylCO(4''-OnC5H11) = CCCCCOc1ccc(-c2ccc(-c3ccc(C(=O)*)cc3)cc2)cc1; Orn(4R-OH,5R-OH) = O=C([C@H](C[C@@H](O)[C@@H](O)N[*:3])N[*:1])[*:2]; hTyr(3S-OH,4S-OH) = N[C@H](C(=O)O)[C@H](O)[C@@H](O)c1ccc(O)cc1; Pro(3S-OH,4S-Me) = C[C@H]1CN[C@H](C(=O)O)[C@H]1O; Hyp = O=C(O)[C@@H]1C[C@@H](O)CN1

Legend:
[1] = format: in vivo, human; conditions: for C24 LD, trough (24 h) concentration after the loading dose / Cmax LD, maximum concentration after loading dose: after 3 mg/kg IV loading dose, day 1, plasma LC-MS/MS
Method in brief: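 IV infusion over 60 min (≤1.1 mg/min): 3 mg/kg loading dose day 1, then 1.5 mg/kg daily up to day 5. Infants got a 20% alcohol-based form and neonates an alcohol-free water-for-injection form. Venous plasma drawn day 1 (predose, end-infusion, 20–24 h) and days 3–5 (predose to 18–24 h), kept at −80°C, assayed by LC-MS/MS (0.05–20.0 μg/ml). Noncompartmental analysis of doses 3–5; AUC by linear trapezoidal rule; CL = dose/AUC.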

[2] = Safety: adverse events and clinical laboratory tests in infants and neonates; format: in vivo, human
[3] = ref [12], cited from earlier work
[4] = ref [10], cited from earlier work
[5] = system: cytochrome P450 enzymatic system; conditions: ref [10]; cited from earlier work

## CCCCCOc1ccc(-c2ccc(-c3ccc(C(=O)N[C@H]4C[C@@H](O)[C@@H](O)NC(=O)[C@@H]5[C@@H](O)[C@@H](C)CN5C(=O)[C@H]([C@@H](C)O)NC(=O)[C@H]([C@H](O)[C@@H](O)c5ccc(O)cc5)NC(=O)[C@@H]5C[C@@H](O)CN5C(=O)[C@H]([C@@H](C)O)NC4=O)cc3)cc2)cc1 [anidulafungin, Anidulafungin] ({pTerphenylCO(4''-OnC5H11)}-[Orn(4R-OH,5R-OH)]T[Hyp][hTyr(3S-OH,4S-OH)]T[Pro(3S-OH,4S-Me)]; lactam 1-C)
[1]; comparing trough concentrations after the loading dose and those obtained after multiple doses
  drug accumulation after multiple anidulafungin doses: not apparent
[1]; human, plasma, iv, 1.5 mg/kg
  Cmax: 4200 ng/mL
[1]; human, plasma, iv, 3 mg/kg
  Cmax: 5000 ng/mL
  level at 24 h: 2100 ng/mL
[1]; scatter plot, Figure 3, neonates and infants
  trend in weight-adjusted clearance (CLss) with changes in postmenstrual age: No trend was observed
[1]; subject 4, neonate
  C24 LD, trough (24 h) concentration after the loading dose: 2.1 µg/mL
  Cmax LD, maximum concentration after loading dose: 4000 ng/mL
[1]; subject 6, neonate
  C24 LD, trough (24 h) concentration after the loading dose: 3.2 µg/mL
  Cmax LD, maximum concentration after loading dose: 5900 ng/mL
[1]; subject 8, neonate
  C24 LD, trough (24 h) concentration after the loading dose: 1.9 µg/mL
  Cmax LD, maximum concentration after loading dose: 4900 ng/mL
[1]; subject 9, infant
  C24 LD, trough (24 h) concentration after the loading dose: 2.3 µg/mL
  Cmax LD, maximum concentration after loading dose: 7100 ng/mL
[1]; subject 10, infant
  C24 LD, trough (24 h) concentration after the loading dose: 2.4 µg/mL
  Cmax LD, maximum concentration after loading dose: 5000 ng/mL
[1]; subject 11, infant
  C24 LD, trough (24 h) concentration after the loading dose: 1.9 µg/mL
  Cmax LD, maximum concentration after loading dose: 6800 ng/mL
[2]; eight out of 15 subjects, neonates and infants
  subjects who experienced at least one adverse event: 53%
[2]; other infant with worsening hyperbilirubinemia, baseline 9.1 mg/dL
  maximum bilirubin level during study drug administration: 10.4 mg/dL
[3]; older children (1.5 mg/kg/day) and adults (100 mg/day)
  AUCss of older children and adults: 100000 ng·h/mL
[3]; other pediatric patients
  half life in other pediatric patients: 20 to 24 h
[4]; [11]
  hepatic metabolism: lacks significant hepatic metabolism
[4]
  degradation in the blood: undergoes chemical degradation in the blood
  renal clearance: not renally cleared
[5]
  metabolism by the cytochrome P450 enzymatic system: not metabolized by the cytochrome P450 enzymatic system
